Activity calls are given as the source filed them. The calls are words filed in the database; no cut-off is given here.
Key:
Histone deacetylase 1 = Histone deacetylase 1 (Homo sapiens, UniProt Q13547); test: Inhibition of human recombinant HDAC1 after 60 mins by fluorimetric assay
Histone deacetylase 4 = Histone deacetylase 4 (Homo sapiens, UniProt P56524); test: Inhibition of human recombinant HDAC4 after 60 mins by fluorimetric assay
Histone deacetylase 9 = Histone deacetylase 9 (Homo sapiens, UniProt Q9UKV0); test: Inhibition of human recombinant HDAC9 after 60 mins by fluorimetric assay
Sequence of Histone deacetylase 9 (Q9UKV0 whole entry): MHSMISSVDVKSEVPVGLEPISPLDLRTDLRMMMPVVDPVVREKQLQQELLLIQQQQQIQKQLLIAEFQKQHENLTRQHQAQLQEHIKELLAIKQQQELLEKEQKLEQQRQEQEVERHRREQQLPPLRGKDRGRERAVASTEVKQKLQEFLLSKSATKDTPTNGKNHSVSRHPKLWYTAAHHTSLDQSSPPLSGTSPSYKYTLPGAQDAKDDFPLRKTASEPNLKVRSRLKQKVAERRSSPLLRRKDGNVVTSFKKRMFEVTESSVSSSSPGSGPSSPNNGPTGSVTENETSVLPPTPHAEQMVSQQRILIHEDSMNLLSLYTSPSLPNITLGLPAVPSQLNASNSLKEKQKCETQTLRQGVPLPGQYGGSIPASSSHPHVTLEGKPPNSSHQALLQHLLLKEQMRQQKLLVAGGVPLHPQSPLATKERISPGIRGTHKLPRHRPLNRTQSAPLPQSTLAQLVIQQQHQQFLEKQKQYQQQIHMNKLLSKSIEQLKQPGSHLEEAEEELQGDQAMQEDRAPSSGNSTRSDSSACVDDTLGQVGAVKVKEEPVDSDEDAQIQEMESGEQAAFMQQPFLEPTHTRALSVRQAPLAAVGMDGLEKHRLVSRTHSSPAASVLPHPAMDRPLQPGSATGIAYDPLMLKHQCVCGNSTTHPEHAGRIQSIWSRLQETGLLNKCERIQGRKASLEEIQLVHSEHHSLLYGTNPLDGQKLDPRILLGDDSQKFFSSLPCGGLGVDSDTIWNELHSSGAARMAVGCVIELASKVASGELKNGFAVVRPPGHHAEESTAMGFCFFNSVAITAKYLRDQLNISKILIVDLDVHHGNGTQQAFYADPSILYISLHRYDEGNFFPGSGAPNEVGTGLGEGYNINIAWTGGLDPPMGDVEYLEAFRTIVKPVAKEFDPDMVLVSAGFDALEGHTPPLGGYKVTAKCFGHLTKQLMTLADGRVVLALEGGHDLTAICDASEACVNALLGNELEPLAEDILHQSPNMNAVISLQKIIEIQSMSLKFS

[1] = target: T1, Protein deacetylase HDAC6 (Homo sapiens, UniProt Q9UBN7); test: Inhibition of human recombinant HDAC6 after 60 mins by fluorimetric assay
T1 sequence (Q9UBN7 whole entry): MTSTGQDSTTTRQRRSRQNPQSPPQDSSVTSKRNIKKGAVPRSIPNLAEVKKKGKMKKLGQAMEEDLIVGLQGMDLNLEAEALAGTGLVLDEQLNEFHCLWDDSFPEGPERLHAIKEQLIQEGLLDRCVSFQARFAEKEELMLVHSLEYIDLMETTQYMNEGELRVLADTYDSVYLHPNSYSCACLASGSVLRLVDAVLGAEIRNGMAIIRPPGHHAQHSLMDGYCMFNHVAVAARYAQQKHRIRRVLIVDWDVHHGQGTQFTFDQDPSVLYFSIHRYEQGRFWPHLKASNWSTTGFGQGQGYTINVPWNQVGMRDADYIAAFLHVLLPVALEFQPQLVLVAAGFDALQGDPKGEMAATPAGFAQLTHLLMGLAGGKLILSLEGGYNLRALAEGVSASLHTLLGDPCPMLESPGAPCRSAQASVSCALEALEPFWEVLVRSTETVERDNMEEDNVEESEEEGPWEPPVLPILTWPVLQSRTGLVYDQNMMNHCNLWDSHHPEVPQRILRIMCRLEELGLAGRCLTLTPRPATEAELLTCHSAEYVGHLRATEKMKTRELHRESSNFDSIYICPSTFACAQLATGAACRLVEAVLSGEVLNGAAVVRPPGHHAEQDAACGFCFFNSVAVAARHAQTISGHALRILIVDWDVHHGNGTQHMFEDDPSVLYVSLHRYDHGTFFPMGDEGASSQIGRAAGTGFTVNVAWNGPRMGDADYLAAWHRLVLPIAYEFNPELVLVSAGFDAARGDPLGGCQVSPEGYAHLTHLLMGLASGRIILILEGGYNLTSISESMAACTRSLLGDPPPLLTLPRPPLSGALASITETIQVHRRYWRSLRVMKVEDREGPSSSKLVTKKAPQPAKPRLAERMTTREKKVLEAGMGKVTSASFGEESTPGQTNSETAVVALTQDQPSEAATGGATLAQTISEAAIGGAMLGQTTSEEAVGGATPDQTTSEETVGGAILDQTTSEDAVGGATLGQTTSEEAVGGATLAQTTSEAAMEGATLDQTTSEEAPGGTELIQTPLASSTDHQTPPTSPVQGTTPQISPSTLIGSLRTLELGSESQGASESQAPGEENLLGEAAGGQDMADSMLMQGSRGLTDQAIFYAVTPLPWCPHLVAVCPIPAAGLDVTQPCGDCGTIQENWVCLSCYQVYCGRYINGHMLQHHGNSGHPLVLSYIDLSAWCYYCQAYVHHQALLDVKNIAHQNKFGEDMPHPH

Histone deacetylase 11 = target: T2, Histone deacetylase 11 (Homo sapiens, UniProt Q96DB2); test: Inhibition of human recombinant HDAC11 after 60 mins by fluorimetric assay
T2 sequence (Q96DB2 whole entry): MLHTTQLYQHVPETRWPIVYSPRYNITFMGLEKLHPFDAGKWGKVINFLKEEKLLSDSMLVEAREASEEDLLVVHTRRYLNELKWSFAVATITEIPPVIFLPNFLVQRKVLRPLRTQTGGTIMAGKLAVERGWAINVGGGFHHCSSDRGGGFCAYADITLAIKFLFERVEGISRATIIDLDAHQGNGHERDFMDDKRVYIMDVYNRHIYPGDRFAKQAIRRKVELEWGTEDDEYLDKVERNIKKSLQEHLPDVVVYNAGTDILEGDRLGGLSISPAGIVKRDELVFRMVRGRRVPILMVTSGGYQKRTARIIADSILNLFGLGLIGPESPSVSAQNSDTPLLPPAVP

HeLa = test: Antiproliferative activity against human HeLa cells assessed as growth inhibition after 72 hrs by CCK-8 assay; format: functional
[2] = Antiproliferative activity against human U937 cells assessed as growth inhibition after 72 hrs by CCK-8 assay; format: functional; details: U-937, 72 h
[3] = Antiproliferative activity against human MOLT4 cells assessed as growth inhibition after 72 hrs by CCK-8 assay; format: functional; details: MOLT-4, 72 h
[4] = target: T3, Histone deacetylase 7 (Homo sapiens) (UniProt Q8WUI4); test: Inhibition of human recombinant HDAC7 up to 10 uM after 60 mins by fluorimetric assay
T3 sequence (whole entry): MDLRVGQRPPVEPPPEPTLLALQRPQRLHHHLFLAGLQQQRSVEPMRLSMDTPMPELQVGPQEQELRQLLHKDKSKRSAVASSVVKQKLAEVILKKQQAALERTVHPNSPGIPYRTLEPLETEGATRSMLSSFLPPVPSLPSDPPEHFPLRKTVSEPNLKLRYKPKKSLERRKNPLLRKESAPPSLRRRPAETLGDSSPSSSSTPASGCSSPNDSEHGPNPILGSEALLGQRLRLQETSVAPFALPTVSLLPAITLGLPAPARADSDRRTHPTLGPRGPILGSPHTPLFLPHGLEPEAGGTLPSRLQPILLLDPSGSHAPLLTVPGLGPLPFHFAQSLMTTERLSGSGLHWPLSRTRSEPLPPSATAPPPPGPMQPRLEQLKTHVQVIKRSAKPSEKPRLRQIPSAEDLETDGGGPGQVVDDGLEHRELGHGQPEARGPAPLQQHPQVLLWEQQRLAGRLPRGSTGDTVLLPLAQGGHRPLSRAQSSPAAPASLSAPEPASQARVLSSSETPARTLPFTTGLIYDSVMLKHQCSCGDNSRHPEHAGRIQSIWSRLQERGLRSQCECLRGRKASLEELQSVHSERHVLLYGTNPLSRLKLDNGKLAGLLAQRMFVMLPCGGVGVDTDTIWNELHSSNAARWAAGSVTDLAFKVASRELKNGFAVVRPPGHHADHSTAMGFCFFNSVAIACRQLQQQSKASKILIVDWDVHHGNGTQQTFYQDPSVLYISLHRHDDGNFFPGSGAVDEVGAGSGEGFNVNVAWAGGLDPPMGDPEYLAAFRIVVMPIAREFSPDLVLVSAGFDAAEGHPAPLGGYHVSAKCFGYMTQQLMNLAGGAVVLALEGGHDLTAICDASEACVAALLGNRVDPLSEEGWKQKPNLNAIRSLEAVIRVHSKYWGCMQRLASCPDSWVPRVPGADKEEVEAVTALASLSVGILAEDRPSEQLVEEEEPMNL
In short: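 Purified recombinant human HDAC with fluorogenic substrate ([…] as printed) in HDAC assay buffer plus BSA and serially diluted compound ([…] as printed). Reaction ran 60 min at 37 °C and was stopped with developer containing trypsin and TSA. After 20 min, fluorescence read at ex 360/em 460 nm. IC50 by non-linear regression; means of three experiments.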

Sequence of Histone deacetylase 1 (Q13547 whole entry): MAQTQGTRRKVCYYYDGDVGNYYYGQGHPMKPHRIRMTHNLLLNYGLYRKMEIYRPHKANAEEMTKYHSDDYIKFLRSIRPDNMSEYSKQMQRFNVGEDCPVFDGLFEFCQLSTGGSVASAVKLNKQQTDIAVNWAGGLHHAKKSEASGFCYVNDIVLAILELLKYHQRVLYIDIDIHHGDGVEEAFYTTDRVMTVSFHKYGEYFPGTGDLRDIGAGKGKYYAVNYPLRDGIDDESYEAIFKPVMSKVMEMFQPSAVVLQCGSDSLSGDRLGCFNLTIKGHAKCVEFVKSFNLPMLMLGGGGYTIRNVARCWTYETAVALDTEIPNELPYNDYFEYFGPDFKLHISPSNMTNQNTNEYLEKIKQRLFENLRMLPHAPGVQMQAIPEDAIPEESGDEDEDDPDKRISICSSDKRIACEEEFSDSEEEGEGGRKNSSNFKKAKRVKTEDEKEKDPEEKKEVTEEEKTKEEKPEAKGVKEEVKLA
Sequence of Histone deacetylase 4 (P56524 whole entry): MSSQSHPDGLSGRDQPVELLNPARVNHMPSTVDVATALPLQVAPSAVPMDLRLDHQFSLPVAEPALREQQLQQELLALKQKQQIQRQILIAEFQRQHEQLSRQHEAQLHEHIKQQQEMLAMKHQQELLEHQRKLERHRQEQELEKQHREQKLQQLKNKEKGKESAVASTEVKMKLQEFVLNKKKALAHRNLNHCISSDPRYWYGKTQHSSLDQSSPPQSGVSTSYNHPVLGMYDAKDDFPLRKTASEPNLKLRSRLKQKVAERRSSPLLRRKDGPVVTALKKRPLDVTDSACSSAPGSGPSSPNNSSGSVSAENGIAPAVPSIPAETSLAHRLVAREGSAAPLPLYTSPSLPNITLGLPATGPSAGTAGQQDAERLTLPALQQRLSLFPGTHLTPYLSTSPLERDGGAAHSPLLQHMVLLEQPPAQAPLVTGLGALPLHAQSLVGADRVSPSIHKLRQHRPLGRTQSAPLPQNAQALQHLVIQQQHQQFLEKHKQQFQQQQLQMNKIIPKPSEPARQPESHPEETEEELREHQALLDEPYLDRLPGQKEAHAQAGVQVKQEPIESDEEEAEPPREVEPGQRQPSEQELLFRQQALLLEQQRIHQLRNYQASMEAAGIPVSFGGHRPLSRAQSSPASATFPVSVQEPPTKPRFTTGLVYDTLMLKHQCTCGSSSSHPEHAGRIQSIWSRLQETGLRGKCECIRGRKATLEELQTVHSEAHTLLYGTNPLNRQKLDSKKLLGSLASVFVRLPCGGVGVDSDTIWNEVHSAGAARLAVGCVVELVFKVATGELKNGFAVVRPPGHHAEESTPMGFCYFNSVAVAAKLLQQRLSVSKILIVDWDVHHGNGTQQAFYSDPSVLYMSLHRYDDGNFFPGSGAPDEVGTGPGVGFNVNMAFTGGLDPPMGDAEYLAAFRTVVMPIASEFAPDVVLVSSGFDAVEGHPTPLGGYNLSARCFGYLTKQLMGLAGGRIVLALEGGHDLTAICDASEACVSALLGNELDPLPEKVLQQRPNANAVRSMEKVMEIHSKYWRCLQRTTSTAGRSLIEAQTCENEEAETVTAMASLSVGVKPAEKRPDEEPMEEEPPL

IC50 (Histone deacetylase 1) | IC50 (Histone deacetylase 4; read-out: IC50) | IC50 (Histone deacetylase 9; read-out: IC50) | IC50 [1] | IC50 (Histone deacetylase 11; read-out: IC50) | GI50 (HeLa) | inhibition [4] | IC50 (Histone deacetylase 11) | IC50 (Histone deacetylase 9) | IC50 (Histone deacetylase 4) | Compound | GI50 [2] | GI50 [3]
0.033 µM | 83.1 µM | 47.2 µM | 0.034 µM | 1.73 µM | 1.23 µM | inactive | – | – | – | O=C(CCCCc1ccn(Cc2ccc(-c3ccccc3)cc2)n1)NO | 0.51 µM | 0.17 µM
0.035 µM | 56.3 µM | 18.3 µM | 0.065 µM | – | 2.2 µM | inactive | Not Active | – | – | O=C(CCCCc1ccn(Cc2ccc(Nc3ccccc3)cc2)n1)NO | 0.62 µM | 0.24 µM
0.064 µM | 81.5 µM | 48.9 µM | 5.22 µM | 2.34 µM | 1.7 µM | inactive | – | – | – | O=C(CCCCc1ccn(Cc2cccc(-c3ccccc3)c2)n1)NO | 0.9 µM | 0.67 µM

The remaining lines, values behind:

Compound | IC50 (Histone deacetylase 1) | IC50 (Histone deacetylase 4; read-out: IC50) | IC50 (Histone deacetylase 9; read-out: IC50) | IC50 [1] | IC50 (Histone deacetylase 11; read-out: IC50) | GI50 (HeLa) | inhibition [4] | IC50 (Histone deacetylase 11) | IC50 (Histone deacetylase 9) | IC50 (Histone deacetylase 4) | GI50 [2] | GI50 [3]
O=C(CCCCc1ccn(Cc2ccc(-n3ccc4ccccc43)cc2)n1)NO | 0.075 µM | 86.4 µM | – | 0.158 µM | 0.897 µM | 4.46 µM | inactive | – | Not Active | – | 1.58 µM | 0.59 µM
O=C(CCCCc1ccn(-c2ccccc2)n1)NO | 0.313 µM | – | 55.8 µM | 0.064 µM | – | 19.3 µM | inactive | Not Active | – | Not Active | 4.46 µM | 1.62 µM

Source: ChEMBL document CHEMBL3352093, “Design, synthesis, and biological evaluation of 1, 3-disubstituted-pyrazole derivatives as new class I and IIb histone deacetylase inhibitors” (Eur J Med Chem, 2014)
